Source: ChEMBL document CHEMBL2021893, “Synthesis, structure-activity relationship and in vitro anti-mycobacterial evaluation of 13-n-octylberberine derivatives” (2012)
≈ marks a conversion by molar mass, not a printed value. Calls of active or inactive are those of the source. The rule behind the calls is not given here.

These compounds were tested on Mycobacterium tuberculosis (assay: Antimycobacterial activity against drug-susceptible Mycobacterium tuberculosis H37Rv measured 24 hrs post dose by microplate alamar blue assay).
Format: functional
Summary of the method: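 Two-fold serial drug dilutions in 7H9 medium in 48-well plates, with H37Rv suspension added to give 4 × 10^-4 mg/mL bacteria per well. Plates were incubated at 37 °C, and alamar blue was added at an optimal time. The read was visual at 24 h after reagent addition. MIC was taken as the lowest concentration preventing the colour change.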
In the case of `CCCCCCCCc1c2[n+](cc3c(OCc4ccccc4)c(OC)ccc13)CCc1cc(OCc3ccccc3)c(OCc3ccccc3)cc1-2.[Cl-]`, the MIC is reported as 8 µg/mL. In the case of `CCCCCCCCc1c2[n+](cc3c(OCCCC)c(OC)ccc13)CCc1cc(OCCCC)c(O)cc1-2.[Cl-]`, the MIC is reported as 8 µg/mL. With `COc1ccc2cc3[n+](cc2c1OC)CCc1cc2c(cc1-3)OCO2` the MIC was “inactive”. Compound `CCCCCCCCc1c2[n+](cc3c(OC)c(OC)ccc13)CCc1cc(OCCCC)c(OCCCC)cc1-2.[Cl-]` has an MIC of 2 µg/mL. `CCCCCCCCc1c2[n+](cc3c(OC)c(OC)ccc13)CCc1cc(OCc3ccccc3)c(O)cc1-2.[Cl-]` gave an MIC of 2 µg/mL. With `CCCCCCc1c2[n+](cc3c(OC)c(OC)ccc13)CCc1cc3c(cc1-2)OCO3` the MIC was “inactive”. Work on `CCCCCCCCc1c2[n+](cc3c(OC)c(OC)ccc13)CCc1cc(OC)c(OC)cc1-2.[Cl-]` yielded an MIC of 2 µg/mL. For `CCCCCCCCc1c2[n+](cc3c(OCCC)c(OC)ccc13)CCc1cc(OCCC)c(O)cc1-2.[Cl-]`, the MIC was 4 µg/mL. `CCCCCCCCc1c2[n+](cc3c(OCC)c(OC)ccc13)CCc1cc(OCC)c(OCC)cc1-2.[Cl-]` gave an MIC of 0.125 µg/mL. With `NNC(=O)c1ccncc1` [ISONIAZID] the MIC was 0.0625 µg/mL (≈ 0.456 µM). For `CCCc1c2[n+](cc3c(OC)c(OC)ccc13)CCc1cc3c(cc1-2)OCO3`, the MIC was “inactive”. `CCCCCCCCc1c2[n+](cc3c(OC)c(OC)ccc13)CCc1cc(OCC)c(O)cc1-2.[Cl-]` showed an MIC of 2 µg/mL. `CCCCCCCCc1c2[n+](cc3c(OC)c(OC)ccc13)CCc1cc(OCCCC)c(O)cc1-2.[Cl-]` gave an MIC of 8 µg/mL. `CCCCCCCCc1c2[n+](cc3c(OC)c(OC)ccc13)CCc1cc(OC)c(O)cc1-2.[Cl-]` showed an MIC of 2 µg/mL. With `CCCCCCCCc1c2[n+](cc3c(OCC)c(OC)ccc13)CCc1cc3c(cc1-2)OCO3.[Cl-]` the MIC was 4 µg/mL. For `CCCCCCCCc1c2[n+](cc3c(OS(=O)(=O)c4ccc(C(F)(F)F)cc4)c(OC)ccc13)CCc1cc3c(cc1-2)OCO3.[Cl-]`, the MIC was 16 µg/mL. `CCCCCCCCc1c2[n+](cc3c(OCc4ccccc4)c(OC)ccc13)CCc1cc(OCc3ccccc3)c(O)cc1-2.[Cl-]` showed an MIC of 0.5 µg/mL. For `CCc1c2[n+](cc3c(OC)c(OC)ccc13)CCc1cc3c(cc1-2)OCO3`, the MIC was “inactive”. Compound `CCCCCCCCc1c2[n+](cc3c(OC)c(OC)ccc13)CCc1cc(OCCC)c(OCCC)cc1-2.[Cl-]` has an MIC of 2 µg/mL. Work on `CCCCCCCCc1c2[n+](cc3c(OC(=O)c4ccc(OC)cc4)c(OC)ccc13)CCc1cc3c(cc1-2)OCO3.[Cl-]` yielded an MIC of 4 µg/mL. Work on `CCCCCCCCc1c2[n+](cc3c(OCC)c(OC)ccc13)CCc1cc(OCC)c(O)cc1-2.[Cl-]` yielded an MIC of 4 µg/mL. Compound `CCCCCCCCc1c2[n+](cc3c(OCc4ccccc4)c(OC)ccc13)CCc1cc3c(cc1-2)OCO3.[Cl-]` has an MIC of 4 µg/mL. In the case of `CCCCCCCCc1c2[n+](cc3c(OC)c(OC)ccc13)CCc1cc(OCCC)c(O)cc1-2.[Cl-]`, the MIC is reported as 4 µg/mL. Compound `CCCCCCCCc1c2[n+](cc3c(OC(=O)c4ccc(C)cc4)c(OC)ccc13)CCc1cc3c(cc1-2)OCO3.[Cl-]` has an MIC of 4 µg/mL. With `CCCCCCCCc1c2[n+](cc3c(OC)c(OC)ccc13)CCc1cc(O)c(O)cc1-2.[Cl-]` the MIC was 16 µg/mL. Compound `CCCCCCCCc1c2[n+](cc3c(OC)c(OC)ccc13)CCc1cc(OCC)c(OCC)cc1-2.[Cl-]` has an MIC of 0.5 µg/mL. Compound `CCCCCCCCc1c2[n+](cc3c(OC)c(OC)ccc13)CCc1cc3c(cc1-2)OCO3.[Cl-]` has an MIC of 2 µg/mL. With `CCCCCc1c2[n+](cc3c(OC)c(OC)ccc13)CCc1cc3c(cc1-2)OCO3` the MIC was “inactive”. `CO[C@H]1/C=C/O[C@@]2(C)Oc3c(C)c(O)c4c(O)c(c(/C=N/N5CCN(C)CC5)c(O)c4c3C2=O)NC(=O)/C(C)=C\C=C\[C@H](C)[C@H](O)[C@@H](C)[C@@H](O)[C@@H](C)[C@H](OC(C)=O)[C@@H]1C` [RIFAMPIN] gave an MIC of 0.0625 µg/mL (≈ 0.0759 µM). For `COc1ccc2c(C)c3[n+](cc2c1OC)CCc1cc2c(cc1-3)OCO2`, the MIC was “inactive”. `CCCCc1c2[n+](cc3c(OC)c(OC)ccc13)CCc1cc3c(cc1-2)OCO3` was tested, and the MIC was “inactive”. `CCCCCCCCc1c2[n+](cc3c(OC)c(OC)ccc13)CCc1cc(OCc3ccccc3)c(OCc3ccccc3)cc1-2.[Cl-]` showed an MIC of 8 µg/mL. For `CCCCCCCCc1c2[n+](cc3c(OS(=O)(=O)c4ccc(C#N)cc4)c(OC)ccc13)CCc1cc3c(cc1-2)OCO3.[Cl-]`, the MIC was 8 µg/mL. For `CCCCCCCCc1c2[n+](cc3c(OC)c(OC)ccc13)CCc1cc3c(cc1-2)OCCO3.[Cl-]`, the MIC was 2 µg/mL. `CCCCCCCCc1c2[n+](cc3c(O)c(OC)ccc13)CCc1cc3c(cc1-2)OCO3.[Cl-]` was tested, and the MIC was 4 µg/mL. For `CCCCCCCc1c2[n+](cc3c(OC)c(OC)ccc13)CCc1cc3c(cc1-2)OCO3`, the MIC was “inactive”. For `CCCCCCCCc1c2[n+](cc3c(OCCCC)c(OC)ccc13)CCc1cc3c(cc1-2)OCO3.[Cl-]`, the MIC was 8 µg/mL. `CCCCCCCCc1c2[n+](cc3c(OCCC)c(OC)ccc13)CCc1cc3c(cc1-2)OCO3.[Cl-]` was tested, and the MIC was 2 µg/mL. In the case of `CCCCCCCCc1c2[n+](cc3c(O)c(OC)ccc13)CCc1cc(O)c(O)cc1-2.[Cl-]`, the MIC is reported as 32 µg/mL.
